In PubChem BioAssay AID743257 (The Scripps Research Institute Molecular Screening Center, 2014) one finds inhibition data, which are given here for two compounds.

Each structure is given as a SMILES string. Screen size: about 2,900 compounds; about 1,900 (66%) were called active. So high a share suggests a set chosen from earlier hits. These entries were drawn from the full list. Values without a mark were called inactive.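 The calls were made as follows: active = mean inhibition across replicates above the hit cutoff set in the primary screen (cut at about 8.5% in these data); inactive = the rest.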

For the assay, the target named is Disintegrin and metalloproteinase domain-containing protein 17 (Homo sapiens) (UniProt P78536). Briefly: ADAM17 inhibitors, hit retest, confirmation, biochemical, QFRET peptide cleavage (AID 743257).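 Also: 0% = DMSO wells and 100% = marimastat wells.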 Particulars: recombinant ADAM17, EDANS/DABCYL QFRET peptide cleavage; at 6.95 µM; hits give high values. The gist of the method: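 Assay system: human ADAM17 protease with quenched FRET peptide substrate / Buffer or medium: 50 mM HEPES buffer, pH 7.5, with 0.01% Brij / Schedule: 30 min preincubation, 3 h reaction / Technique: fluorescence at ex 359 nm, em 460 nm / Read-out: percent inhibition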
Sequence of Disintegrin and metalloproteinase domain-containing protein 17 (Homo sapiens) (P78536 215-824 limits assumed): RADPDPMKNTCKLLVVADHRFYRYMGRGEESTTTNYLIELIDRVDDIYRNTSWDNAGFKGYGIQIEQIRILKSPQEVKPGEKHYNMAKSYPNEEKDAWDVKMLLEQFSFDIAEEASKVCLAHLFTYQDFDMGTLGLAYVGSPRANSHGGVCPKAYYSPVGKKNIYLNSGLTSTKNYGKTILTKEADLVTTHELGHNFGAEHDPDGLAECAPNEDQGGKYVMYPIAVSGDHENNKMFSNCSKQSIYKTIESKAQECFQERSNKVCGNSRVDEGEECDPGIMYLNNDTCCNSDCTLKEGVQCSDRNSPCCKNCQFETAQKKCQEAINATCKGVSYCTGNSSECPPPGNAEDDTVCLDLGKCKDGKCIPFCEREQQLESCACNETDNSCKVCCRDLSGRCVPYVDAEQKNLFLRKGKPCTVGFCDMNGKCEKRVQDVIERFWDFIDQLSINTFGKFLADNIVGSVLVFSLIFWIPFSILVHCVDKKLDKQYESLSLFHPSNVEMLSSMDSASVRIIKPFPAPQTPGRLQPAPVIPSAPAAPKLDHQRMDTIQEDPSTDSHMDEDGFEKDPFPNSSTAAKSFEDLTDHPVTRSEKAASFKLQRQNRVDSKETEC
Regarding `CCOC(=O)CC(SP1(=S)OCC2(CCCCO2)C(C2CCCCO2)O1)C(=O)OCC` (configuration not stated), the inhibition (commonly the share of the control response that was lost under treatment) is 24.1% (active).
The value for `COC(=O)C1=C(c2ccc(-c3ccccc3)c(F)c2)C[C@@H]2CC[C@H]1N2C(=O)NCc1ccc(F)cc1` was 7.03%.
